According to ChEMBL document CHEMBL1165950, “Design and synthesis of new potent anticancer pyrazoles with high FLT3 kinase inhibitory selectivity” (Bioorg Med Chem, 2010):

Columns and labels:
Format in all cases: functional
[1] = tested on: KM12; assay: Cytotoxicity against human KM12 cells assessed as cell growth at 0.001 uM after 48 hrs by sulforhodamine B assay; details: KM12, 48 h, read-out: Activity
[2] = tested on: IGROV-1; assay: Growth inhibition of human IGROV1 cells after 48 hrs by sulforhodamine B assay; details: IGROV-1, 48 h
In short: (§1)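 NCI 60-cell screen, five-dose mode. Cells grown in RPMI 1640 with 5% FBS and 2 mM L-glutamine and plated at 5000-40,000 cells/well according to doubling time. After 24 h preincubation, a Tz plate was TCA-fixed. Five concentrations (10-fold or 1/2 log dilutions) were applied for 48 h at 37 °C. SRB staining read at 515 nm. IC50 taken from [(Ti-Tz)/(C-Tz)]×100 = 50.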

[3] = tested on: K562; assay: Cytotoxicity against human K562 cells assessed as cell growth at 1 uM after 48 hrs by sulforhodamine B assay; details: K562, 48 h, read-out: Activity
[4] = tested on: SK-MEL-2; assay: Growth inhibition of human SK-MEL-2 cells after 48 hrs by sulforhodamine B assay; details: SK-MEL-2, 48 h; in short: as §1
[5] = tested on: OVCAR-8; assay: Cytotoxicity against human OVCAR8 cells assessed as cell growth at 0.001 uM after 48 hrs by sulforhodamine B assay; details: OVCAR-8, 48 h, read-out: Activity
[6] = tested on: CCRF-CEM; assay: Cytotoxicity against human CCRF-CEM cells assessed as cell growth at 10 uM after 48 hrs by sulforhodamine B assay; details: read-out: Activity
In short: (§2)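 NCI-60 five-dose screen. Cells were grown in RPMI 1640 with 5% FBS and 2 mM L-glutamine, plated at 5000–40,000 cells/well and preincubated for 24 h. Time-zero plates were TCA-fixed. DMSO-solubilized drug was added at five concentrations (10-fold or ½-log serial dilutions) for 48 h at 37 °C, 5% CO2. Cells were TCA-fixed, stained with 0.4% SRB and read at 515 nm. Percent growth used time-zero, control and test absorbances.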

[7] = tested on: NCI/ADR-RES; assay: Cytotoxicity against human NCI/ADR-RES cells assessed as cell growth at 1 uM after 48 hrs by sulforhodamine B assay; details: read-out: Activity
[8] = tested on: MDA-MB-468; assay: Cytotoxicity against human MDA-MB-468 cells assessed as cell growth at 10 uM after 48 hrs by sulforhodamine B assay; details: MDA-MB-468, 48 h, read-out: Activity
[9] = tested on: COLO 205; assay: Growth inhibition of human COLO205 cells after 48 hrs by sulforhodamine B assay; details: COLO 205, 48 h
In short: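 NCI five-dose SRB assay in RPMI 1640 with 5% FBS and 2 mM L-glutamine. Cells were preincubated 24 h, then exposed 48 h at 37 °C to five concentrations (10-fold or half-log serial dilutions from DMSO stocks). TCA fixation, SRB staining, and absorbance at 515 nm followed. IC50 was taken where [(Ti−Tz)/(C−Tz)]×100 = 50, with Tz as time-zero cell density.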

[10] = tested on: SK-MEL-5; assay: Cytotoxicity against human SK-MEL-5 cells assessed as cell growth at 10 uM; details: read-out: Activity
In short: (§3)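 NCI-60 screen: cells grown in RPMI 1640 with 5% FBS and 2 mM L-glutamine, plated at 5000–40,000 cells/well according to doubling time, and preincubated 24 h at 37 °C, 5% CO2. The single 10 µM dose (DMSO stock) was added, then incubated 48 h. Cells were TCA-fixed and stained with 0.4% SRB, read at 515 nm, and growth % calculated against time-zero and control plates.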

[11] = tested on: ACHN; assay: Cytotoxicity against human ACHN cells assessed as cell growth at 100 nM after 48 hrs by sulforhodamine B assay; details: read-out: Activity; in short: as §2
[12] = tested on: NCI-H23; assay: Cytotoxicity against human NCI-H23 cells assessed as cell growth at 1 uM after 48 hrs by sulforhodamine B assay; details: NCI-H23, 48 h, read-out: Activity
[13] = tested on: MOLT-4; assay: Cytotoxicity against human MOLT4 cells assessed as cell growth at 10 uM; details: read-out: Activity; in short: as §3
[14] = tested on: UO-31; assay: Cytotoxicity against human UO31 cells assessed as cell growth at 10 uM; details: read-out: Activity; in short: as §3
[15] = tested on: SF-268; assay: Cytotoxicity against human SF268 cells assessed as cell growth at 100 nM after 48 hrs by sulforhodamine B assay; details: SF-268, 48 h, read-out: Activity
[16] = tested on: Malme-3M; assay: Cytotoxicity against human MALME-3M cells assessed as cell growth at 10 uM after 48 hrs by sulforhodamine B assay; details: read-out: Activity
[17] = tested on: HOP-62; assay: Cytotoxicity against human HOP62 cells assessed as cell growth at 0.01 uM after 48 hrs by sulforhodamine B assay; details: HOP-62, 48 h, read-out: Activity
[18] = tested on: SNB-19; assay: Cytotoxicity against human SNB19 cells assessed as cell growth at 0.001 uM after 48 hrs by sulforhodamine B assay; details: SNB-19, 48 h, read-out: Activity
[19] = tested on: NCI/ADR-RES; assay: Cytotoxicity against human NCI/ADR-RES cells assessed as cell growth at 0.001 uM after 48 hrs by sulforhodamine B assay; details: read-out: Activity
[20] = tested on: NCI-H460; assay: Cytotoxicity against human NCI-H460 cells assessed as cell growth at 100 nM after 48 hrs by sulforhodamine B assay; details: NCI-H460, 48 h, read-out: Activity
[21] = tested on: SK-MEL-2; assay: Cytotoxicity against human SK-MEL-2 cells assessed as cell growth at 10 uM; details: read-out: Activity; in short: as §3
[22] = tested on: SNB-75; assay: Cytotoxicity against human SNB75 cells assessed as cell growth at 0.001 uM after 48 hrs by sulforhodamine B assay; details: SNB-75, 48 h, read-out: Activity
[23] = tested on: SNB-19; assay: Cytotoxicity against human SNB19 cells assessed as cell growth at 10 uM after 48 hrs by sulforhodamine B assay; details: SNB-19, 48 h, read-out: Activity
[24] = tested on: NCI/ADR-RES; assay: Cytotoxicity against human NCI/ADR-RES cells assessed as cell growth at 0.01 uM after 48 hrs by sulforhodamine B assay; details: read-out: Activity
[25] = tested on: CAKI-1; assay: Cytotoxicity against human Caki1 cells assessed as cell growth at 10 uM; details: read-out: Activity
In short: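 Single-dose NCI-60 screen at 10 µM. Cells were grown in RPMI 1640 with 5% FBS and 2 mM L-glutamine, then treated for 48 h at 37 °C. Protein was measured by SRB staining with absorbance at 515 nm. Percentage growth was recorded, and inhibition percentage was calculated as 100 minus growth percentage.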

[26] = tested on: NCI-H322M; assay: Cytotoxicity against human NCI-H322M cells assessed as cell growth at 1 uM after 48 hrs by sulforhodamine B assay; details: read-out: Activity
[27] = tested on: HT-29; assay: Cytotoxicity against human HT-29 cells assessed as cell growth at 0.01 uM after 48 hrs by sulforhodamine B assay; details: HT-29, 48 h, read-out: Activity
[28] = tested on: SK-MEL-28; assay: Cytotoxicity against human SK-MEL-28 cells assessed as cell growth at 10 uM; details: read-out: Activity; in short: as §3
[29] = tested on: MDA-MB-435; assay: Cytotoxicity against human MDA-MB-435 cells assessed as cell growth at 0.001 uM after 48 hrs by sulforhodamine B assay; details: MDA-MB-435, 48 h, read-out: Activity
[30] = read-out: LC50 (the source's name)

Compound: Cc1cc(O)cc(-c2nn(CC#N)cc2-c2ccnc(-c3ccc(Oc4ccccc4)cc3)c2)c1
- growth at 0.001 µM [1]: 91%
- GI50 [2]: 1.74 µM
- TGI [2]: 3.75 µM
- CC50 [2, 30]: 8.07 µM
- growth at 1 µM [3]: -13%
- GI50 [4]: 3.44 µM
- TGI [4]: 11.7 µM
- CC50 [4, 30]: 44.2 µM
- growth at 0.001 µM [5]: 96%
- growth at 10 µM [6]: 14%
- growth at 1 µM [7]: -50%
- growth at 10 µM [8]: -88%
- GI50 [9]: 1.8 µM
- TGI [9]: 3.26 µM
- CC50 [9, 30]: 5.9 µM
- growth at 10 µM [10]: 64.3%
- growth at 0.1 µM [11]: 95%
- growth at 1 µM [12]: -64%
- growth at 10 µM [13]: 30%
- growth at 10 µM [14]: 46.9%
- growth at 0.1 µM [15]: 91%
- growth at 10 µM [16]: -72%
- growth at 0.01 µM [17]: 108%
- growth at 0.001 µM [18]: 101%
- growth at 0.001 µM [19]: 105%
- growth at 0.1 µM [20]: 99%
- growth at 10 µM [21]: 73.9%
- growth at 0.001 µM [22]: 86%
- growth at 10 µM [23]: -93%
- growth at 0.01 µM [24]: 96%
- growth at 10 µM [25]: 58.8%
- growth at 1 µM [26]: 35%
- growth at 0.01 µM [27]: 104%
- growth at 10 µM [28]: 63.3%
- growth at 0.001 µM [29]: 103%
